Laboratory results taken from ChEMBL document CHEMBL1152138, “Clubbed [1,2,3] triazoles by fluorine benzimidazole: a novel approach to H37Rv inhibitors as a potential treatment for tuberculosis” (Bioorg Med Chem Lett, 2008).
Converted amounts (≈) assume the structure as drawn. “And” between values parts separate entries of the source, which are not always exact repeats. Equal entries are not always repeated.

Key:
[1] = tested on: Escherichia coli; assay: Antimicrobial activity against Escherichia coli after 24 hrs by well diffusion method; type: functional
How it was run: (§1)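 Well diffusion on nutrient agar. 10 mm wells cut with a sterile cork borer. Plates swab-inoculated from a 24 h bacterial subculture in nutrient broth. Compounds dissolved in chloroform and added to wells at 50 and 100 µM. Gentamycin used as standard. % inhibition derived from inhibition zone diameter.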

[2] = tested on: Pseudomonas aeruginosa; assay: Antimicrobial activity against Pseudomonas aeruginosa after 24 hrs by well diffusion method; type: functional; how it was run: as §1
[3] = tested on: Mycobacterium tuberculosis; assay: Antitubercular activity against Mycobacterium tuberculosis H37Rv ATCC 27294 by microplate alamar blue assay; type: functional
How it was run: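 Compounds active in the primary screen were retested at lower concentrations against H37Rv by Microplate Alamar Blue Assay. MIC taken as the lowest concentration giving a 95% reduction in fluorescence relative to controls. Rifampin used as reference.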

[4] = Cytotoxicity against african green monkey Vero C1008 cells at 6.25 to 50 ug/mL by neutral-red uptake assay; type: cell-based; details: chlorocebus sabaeus
How it was run: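 Vero C-1008 cells exposed to compounds at 6.25–50 µg/mL. Cytotoxicity read out by neutral red uptake.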

[5] = tested on: Staphylococcus aureus; assay: Antimicrobial activity against Staphylococcus aureus after 24 hrs by well diffusion method; type: functional; how it was run: as §1
[6] = tested on: Salmonella typhi; assay: Antimicrobial activity against Salmonella typhosa after 24 hrs by well diffusion method; type: functional, Salmonella enterica subsp. enterica serovar Typhi; how it was run: as §1
[7] = tested on: Mycobacterium tuberculosis; assay: Antitubercular activity against Mycobacterium tuberculosis H37Rv ATCC 27294 at 6.25 ug/mL by microplate alamar blue assay; type: functional; details: read-out: GI
How it was run: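 Primary screen against M. tuberculosis H37Rv (ATCC 27294) at a single concentration of 6.25 µg/mL. Broth microdilution Microplate Alamar Blue Assay in BACTEC 12B medium. Fluorescent compounds were instead run in the BACTEC 460 radiometric system. Percent growth inhibition reported; >95% counted as active. Rifampin used as reference.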

Compound	inhibition zone (IZ) [1]	inhibition zone (IZ) [2]	MIC [3]	Activity [4]	inhibition zone (IZ) [5]	inhibition zone (IZ) [6]	inhibition zone (IZ) ([6]; Salmonella enterica subsp. enterica serovar Typhi)	inhibition of growth at 6.25 µg/mL [7]
Fc1cccc(-c2nc3ccccc3n2Cc2cn(-c3ccccc3)nn2)c1	17 mm	28 mm	> 6.25 µg/mL	Non-toxic	26 mm	18 mm		
GENTAMICIN							30 mm	
COc1ccccc1-n1cc(Cn2c(-c3cccc(F)c3)nc3ccccc32)nn1	19 mm	24 mm	> 6.25 µg/mL	Non-toxic	21 mm	23 mm		
Fc1cccc(-c2nc3ccccc3n2Cc2cn(-c3ccc(F)c(F)c3)nn2)c1	30 mm	31 mm	0.34 µM and > 6.25 µg/mL	Non-toxic	32 mm	29 mm		96%
Fc1cccc(-c2nc3ccccc3n2Cc2cn(-c3ccc(C(F)(F)F)cc3)nn2)c1	21 mm	13 mm	> 6.25 µg/mL	Non-toxic	18 mm	18 mm		
Fc1cccc(-c2nc3ccccc3n2Cc2cn(-c3ccc(F)c(F)c3F)nn2)c1	29 mm	33 mm	> 6.25 µg/mL	Non-toxic	31 mm	30 mm		
Fc1ccc(-n2cc(Cn3c(-c4cccc(F)c4)nc4ccccc43)nn2)cc1	20 mm	19 mm	0.58 µM and > 6.25 µg/mL	Non-toxic	26 mm	19 mm		96%
COc1ccc(-n2cc(Cn3c(-c4cccc(F)c4)nc4ccccc43)nn2)cc1	18 mm	26 mm	6.25 µM and > 6.25 µg/mL	Non-toxic	20 mm	21 mm		96%
CO[C@H]1/C=C/O[C@@]2(C)Oc3c(C)c(O)c4c(O)c(c(/C=N/N5CCN(C)CC5)c(O)c4c3C2=O)NC(=O)/C(C)=C\C=C\[C@H](C)[C@H](O)[C@@H](C)[C@@H](O)[C@@H](C)[C@H](OC(C)=O)[C@@H]1C [RIFAMPIN]			0.015 µg/mL (≈ 0.0182 µM)					
Cc1ccccc1-n1cc(Cn2c(-c3cccc(F)c3)nc3ccccc32)nn1	14 mm	19 mm	> 12.5 µg/mL	Non-toxic	16 mm	17 mm		
Fc1cccc(-c2nc3ccccc3n2Cc2cn(-c3ccc(F)cc3F)nn2)c1	32 mm	34 mm	0.32 µM and > 6.25 µg/mL	Non-toxic	33 mm	31 mm		96%
Cc1ccc(-n2cc(Cn3c(-c4cccc(F)c4)nc4ccccc43)nn2)c(F)c1	21 mm	13 mm	3.13 µM and > 6.25 µg/mL	Non-toxic	18 mm	18 mm		96%
Cc1ccc(-n2cc(Cn3c(-c4cccc(F)c4)nc4ccccc43)nn2)cc1	19 mm	20 mm	> 12.5 µg/mL	Non-toxic	18 mm	17 mm		
